In ChEMBL document CHEMBL2380216, “Design and selection parameters to accelerate the discovery of novel central nervous system positron emission tomography (PET) ligands and their application in the development of a novel phosphodiesterase 2A PET ligand” (J Med Chem, 2013):
Values belong to the compound of their own block, whether it stands above or below them. Active and inactive are the calls of the source. No cut-off for these calls is given here.

What was measured:
[1] = Apparent permeability across apical to basolateral side in dog RRCK cells; type: ADME, cell-based, Canis lupus familiaris, MDCKII-LE; conditions: MDCK
[2] = test system: Cynomolgus monkey; assay: Binding affinity to PDE2A in cynomolgus monkey striatum at 215 MBq, iv measured for 90 mins by PET analysis; type: functional, organism-based; conditions: Macaca fascicularis, 215 M, tested as the 18F-labelled form
Procedure, shortened: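 Two male cynomolgus monkeys, 5–6 years old, were fasted overnight and premedicated with ketamine (10 mg/kg IM) and glycopyrrolate (0.01 mg/kg IM). They were then intubated and kept under isoflurane (1.5−2.0% in oxygen). Tracer was an IV bolus via the saphenous vein, targeting 37 MBq/kg. A 90 min dynamic scan followed. Striatal binding potential was derived by a simplified reference tissue model, with cerebellum as the reference region.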

[3] = molecular target: cAMP and cAMP-inhibited cGMP 3',5'-cyclic phosphodiesterase 10A (Homo sapiens, UniProt Q9Y233); assay: Inhibition of PDE10A (unknown origin)
Sequence of cAMP and cAMP-inhibited cGMP 3',5'-cyclic phosphodiesterase 10A (Q9Y233 whole entry): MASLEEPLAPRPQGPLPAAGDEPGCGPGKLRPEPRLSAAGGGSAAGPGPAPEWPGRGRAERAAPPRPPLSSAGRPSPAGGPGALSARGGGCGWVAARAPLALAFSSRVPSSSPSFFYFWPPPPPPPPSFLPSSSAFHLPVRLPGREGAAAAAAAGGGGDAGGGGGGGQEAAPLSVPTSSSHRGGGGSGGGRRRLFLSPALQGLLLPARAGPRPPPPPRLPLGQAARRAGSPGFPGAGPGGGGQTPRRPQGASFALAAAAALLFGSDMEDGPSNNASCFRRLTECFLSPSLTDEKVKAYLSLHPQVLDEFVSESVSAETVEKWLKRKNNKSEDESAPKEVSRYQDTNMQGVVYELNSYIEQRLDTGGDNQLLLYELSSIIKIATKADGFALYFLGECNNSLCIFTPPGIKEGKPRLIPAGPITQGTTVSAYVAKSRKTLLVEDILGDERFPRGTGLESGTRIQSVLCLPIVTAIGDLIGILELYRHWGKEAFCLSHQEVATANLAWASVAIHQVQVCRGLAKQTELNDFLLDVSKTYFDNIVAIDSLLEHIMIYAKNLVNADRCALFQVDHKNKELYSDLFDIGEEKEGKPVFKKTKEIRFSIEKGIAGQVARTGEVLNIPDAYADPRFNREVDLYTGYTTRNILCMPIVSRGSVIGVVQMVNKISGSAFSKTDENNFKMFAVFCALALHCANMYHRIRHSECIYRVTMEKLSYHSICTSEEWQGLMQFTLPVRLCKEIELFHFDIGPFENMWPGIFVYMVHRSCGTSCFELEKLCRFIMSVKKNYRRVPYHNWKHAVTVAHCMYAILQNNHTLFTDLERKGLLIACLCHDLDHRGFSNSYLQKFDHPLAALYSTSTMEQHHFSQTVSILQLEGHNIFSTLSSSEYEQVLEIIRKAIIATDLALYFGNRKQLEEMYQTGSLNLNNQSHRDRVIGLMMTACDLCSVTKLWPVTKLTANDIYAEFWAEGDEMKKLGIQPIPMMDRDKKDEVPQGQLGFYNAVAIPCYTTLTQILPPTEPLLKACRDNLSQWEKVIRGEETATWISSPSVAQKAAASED

[4] = molecular target: High affinity cAMP-specific and IBMX-insensitive 3',5'-cyclic phosphodiesterase 8B (Homo sapiens, UniProt O95263); assay: Inhibition of PDE8B (unknown origin)
[5] = molecular target: High affinity cGMP-specific 3',5'-cyclic phosphodiesterase 9A (Homo sapiens, UniProt O76083); assay: Inhibition of PDE9A (unknown origin)
Sequence of High affinity cGMP-specific 3',5'-cyclic phosphodiesterase 9A (O76083 whole entry): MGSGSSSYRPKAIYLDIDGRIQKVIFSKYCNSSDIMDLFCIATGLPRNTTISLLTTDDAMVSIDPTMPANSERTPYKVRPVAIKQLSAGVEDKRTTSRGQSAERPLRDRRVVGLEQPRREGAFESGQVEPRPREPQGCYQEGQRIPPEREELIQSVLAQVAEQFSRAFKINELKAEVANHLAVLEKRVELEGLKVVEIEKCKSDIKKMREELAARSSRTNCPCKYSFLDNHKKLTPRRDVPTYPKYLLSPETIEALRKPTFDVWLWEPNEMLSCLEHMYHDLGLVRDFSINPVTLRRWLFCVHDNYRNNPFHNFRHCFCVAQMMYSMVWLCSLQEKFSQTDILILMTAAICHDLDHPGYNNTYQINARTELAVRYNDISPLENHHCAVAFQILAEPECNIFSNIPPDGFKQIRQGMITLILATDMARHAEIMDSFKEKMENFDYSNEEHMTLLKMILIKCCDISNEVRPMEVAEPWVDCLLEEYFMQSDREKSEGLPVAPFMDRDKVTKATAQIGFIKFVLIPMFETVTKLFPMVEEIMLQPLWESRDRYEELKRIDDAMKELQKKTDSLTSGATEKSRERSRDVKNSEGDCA

[6] = molecular target: 3',5'-cyclic-AMP phosphodiesterase 7B (Homo sapiens, UniProt Q9NP56); assay: Inhibition of PDE7B (unknown origin)
[7] = molecular target: cGMP-specific 3',5'-cyclic phosphodiesterase (Homo sapiens, UniProt O76074); assay: Inhibition of PDE5A (unknown origin)
[8] = molecular target: 3',5'-cyclic-AMP phosphodiesterase 4D (Homo sapiens, UniProt Q08499); assay: Inhibition of PDE4D (unknown origin)
Sequence of 3',5'-cyclic-AMP phosphodiesterase 4D (Q08499 whole entry): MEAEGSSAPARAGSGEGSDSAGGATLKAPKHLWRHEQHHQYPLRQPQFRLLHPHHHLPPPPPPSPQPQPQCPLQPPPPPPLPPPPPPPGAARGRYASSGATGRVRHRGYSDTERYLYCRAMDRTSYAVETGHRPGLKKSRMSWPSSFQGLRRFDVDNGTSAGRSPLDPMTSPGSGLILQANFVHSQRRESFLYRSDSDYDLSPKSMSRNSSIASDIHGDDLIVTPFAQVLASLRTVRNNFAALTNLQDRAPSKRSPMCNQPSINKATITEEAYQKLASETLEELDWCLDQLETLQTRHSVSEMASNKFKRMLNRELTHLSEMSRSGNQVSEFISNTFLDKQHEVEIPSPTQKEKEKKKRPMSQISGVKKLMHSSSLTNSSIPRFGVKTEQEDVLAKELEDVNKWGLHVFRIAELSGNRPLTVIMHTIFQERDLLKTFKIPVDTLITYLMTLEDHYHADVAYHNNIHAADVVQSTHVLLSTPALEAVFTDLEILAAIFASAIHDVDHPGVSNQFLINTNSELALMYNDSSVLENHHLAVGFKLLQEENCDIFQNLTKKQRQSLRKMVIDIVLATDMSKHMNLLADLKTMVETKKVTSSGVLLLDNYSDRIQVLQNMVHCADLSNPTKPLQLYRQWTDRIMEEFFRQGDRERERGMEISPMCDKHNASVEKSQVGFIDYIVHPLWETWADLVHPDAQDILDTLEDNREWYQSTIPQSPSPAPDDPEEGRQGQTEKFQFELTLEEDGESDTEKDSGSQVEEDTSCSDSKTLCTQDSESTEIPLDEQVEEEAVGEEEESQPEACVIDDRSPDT

[9] = molecular target: cGMP-inhibited 3',5'-cyclic phosphodiesterase 3A (Homo sapiens, UniProt Q14432); assay: Inhibition of PDE3A (unknown origin)
Sequence of cGMP-inhibited 3',5'-cyclic phosphodiesterase 3A (Q14432 whole entry): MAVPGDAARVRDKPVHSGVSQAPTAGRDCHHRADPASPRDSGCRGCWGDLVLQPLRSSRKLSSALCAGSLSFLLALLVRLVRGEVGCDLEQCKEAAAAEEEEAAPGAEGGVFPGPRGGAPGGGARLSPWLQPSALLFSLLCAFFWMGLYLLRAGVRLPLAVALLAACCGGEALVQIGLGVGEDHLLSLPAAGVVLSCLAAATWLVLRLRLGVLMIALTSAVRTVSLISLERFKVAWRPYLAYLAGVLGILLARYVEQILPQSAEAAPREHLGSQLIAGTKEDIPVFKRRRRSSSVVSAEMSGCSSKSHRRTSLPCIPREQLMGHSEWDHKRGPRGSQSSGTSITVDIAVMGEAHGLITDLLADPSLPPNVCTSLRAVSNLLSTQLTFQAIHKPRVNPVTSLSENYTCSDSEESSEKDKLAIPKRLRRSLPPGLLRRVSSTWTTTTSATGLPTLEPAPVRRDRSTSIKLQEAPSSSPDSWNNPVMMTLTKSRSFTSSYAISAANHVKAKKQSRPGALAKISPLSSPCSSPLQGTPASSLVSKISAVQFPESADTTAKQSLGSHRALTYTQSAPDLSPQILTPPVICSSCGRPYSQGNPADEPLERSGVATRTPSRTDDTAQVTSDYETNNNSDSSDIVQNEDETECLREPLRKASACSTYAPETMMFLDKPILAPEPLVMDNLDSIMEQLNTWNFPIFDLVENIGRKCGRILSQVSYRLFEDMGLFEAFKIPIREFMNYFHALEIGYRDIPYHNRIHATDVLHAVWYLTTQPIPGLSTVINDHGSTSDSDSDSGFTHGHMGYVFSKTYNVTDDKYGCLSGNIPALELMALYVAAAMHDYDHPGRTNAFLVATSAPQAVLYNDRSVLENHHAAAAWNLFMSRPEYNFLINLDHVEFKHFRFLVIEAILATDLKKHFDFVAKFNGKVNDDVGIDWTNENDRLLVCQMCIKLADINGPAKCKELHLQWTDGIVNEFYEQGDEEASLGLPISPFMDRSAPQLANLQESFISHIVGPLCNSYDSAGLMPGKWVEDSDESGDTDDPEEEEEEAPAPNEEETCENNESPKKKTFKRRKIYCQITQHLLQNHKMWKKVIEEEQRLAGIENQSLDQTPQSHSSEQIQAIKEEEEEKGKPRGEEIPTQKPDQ

[10] = molecular target: Dual specificity calcium/calmodulin-dependent 3',5'-cyclic nucleotide phosphodiesterase 1B (Homo sapiens, UniProt Q01064); assay: Inhibition of PDE1B (unknown origin)
Sequence of Dual specificity calcium/calmodulin-dependent 3',5'-cyclic nucleotide phosphodiesterase 1B (Q01064 whole entry): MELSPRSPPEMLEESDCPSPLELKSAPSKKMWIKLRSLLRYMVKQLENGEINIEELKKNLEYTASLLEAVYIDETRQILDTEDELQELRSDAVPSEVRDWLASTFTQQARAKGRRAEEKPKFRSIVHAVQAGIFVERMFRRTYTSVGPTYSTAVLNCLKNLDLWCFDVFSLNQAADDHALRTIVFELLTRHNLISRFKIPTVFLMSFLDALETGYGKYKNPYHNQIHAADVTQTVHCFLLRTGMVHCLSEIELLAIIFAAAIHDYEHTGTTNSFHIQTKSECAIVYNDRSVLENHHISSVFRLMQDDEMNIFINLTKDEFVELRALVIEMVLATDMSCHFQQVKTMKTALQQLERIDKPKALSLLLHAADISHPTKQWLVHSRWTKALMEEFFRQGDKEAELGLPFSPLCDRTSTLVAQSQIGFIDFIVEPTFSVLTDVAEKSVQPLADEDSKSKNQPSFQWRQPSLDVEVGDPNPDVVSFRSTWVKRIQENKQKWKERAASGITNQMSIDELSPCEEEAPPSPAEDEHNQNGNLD

[11] = Ratio of total drug level in brain to plasma in Wistar Han rat at 1 mg/kg, iv after 2 hrs; type: ADME, organism-based; design: dose 1 mg/kg, route intravenous
Procedure, shortened: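 Wistar-Han rats received a single 1 mg/kg IV dose. Total drug levels in brain and plasma were determined from pharmacokinetics over 0−2 h post-dose and expressed as a ratio.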

[12] = Fraction unbound in human plasma; type: ADME, cell-free
[13] = Fraction unbound in rat plasma; type: ADME, cell-free
[14] = Fraction unbound in rat brain; type: ADME, tissue-based
[15] = molecular target: cGMP-dependent 3',5'-cyclic phosphodiesterase (Homo sapiens, UniProt O00408); assay: Inhibition of full length recombinant human PDE2A expressed in Sf21 cells using [3H]-cGMP as substrate by scintillation proximity assay
Sequence of cGMP-dependent 3',5'-cyclic phosphodiesterase (O00408 whole entry): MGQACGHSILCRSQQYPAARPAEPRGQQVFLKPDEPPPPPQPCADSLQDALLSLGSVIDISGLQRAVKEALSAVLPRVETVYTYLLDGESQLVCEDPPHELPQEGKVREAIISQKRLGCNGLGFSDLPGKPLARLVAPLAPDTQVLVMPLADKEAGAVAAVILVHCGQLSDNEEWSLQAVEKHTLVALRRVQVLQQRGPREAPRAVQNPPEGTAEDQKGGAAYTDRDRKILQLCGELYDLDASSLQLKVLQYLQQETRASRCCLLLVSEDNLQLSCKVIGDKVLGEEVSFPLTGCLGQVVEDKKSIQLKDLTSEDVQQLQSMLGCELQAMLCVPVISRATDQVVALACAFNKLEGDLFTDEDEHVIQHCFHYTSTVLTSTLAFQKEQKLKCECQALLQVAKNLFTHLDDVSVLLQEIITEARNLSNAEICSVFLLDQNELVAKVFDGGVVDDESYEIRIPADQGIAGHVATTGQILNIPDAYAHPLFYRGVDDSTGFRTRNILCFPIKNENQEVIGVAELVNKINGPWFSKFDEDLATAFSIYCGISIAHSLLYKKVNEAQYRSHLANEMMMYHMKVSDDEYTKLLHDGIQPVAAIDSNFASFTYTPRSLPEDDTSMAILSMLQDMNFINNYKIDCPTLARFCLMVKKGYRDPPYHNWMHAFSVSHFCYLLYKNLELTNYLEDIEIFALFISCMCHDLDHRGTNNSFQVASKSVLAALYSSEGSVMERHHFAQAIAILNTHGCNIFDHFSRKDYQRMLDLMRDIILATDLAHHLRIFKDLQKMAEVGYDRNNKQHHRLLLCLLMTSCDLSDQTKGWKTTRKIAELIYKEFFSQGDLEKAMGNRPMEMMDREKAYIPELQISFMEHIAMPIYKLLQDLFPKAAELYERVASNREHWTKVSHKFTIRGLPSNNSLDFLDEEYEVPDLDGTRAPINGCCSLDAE

[16] = Drug uptake in cynomolgus monkey cerebellum at 215 MBq, iv measured for 90 mins by PET analysis; type: ADME, organism-based, Macaca fascicularis; conditions: in vivo, 1.5 h
Procedure, shortened: (§1)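 Male cynomolgus monkeys (n=2, 5–6 years) were fasted overnight and given ketamine 10 mg/kg IM plus glycopyrrolate 0.01 mg/kg IM. They were intubated and maintained under isoflurane (1.5−2.0% in O2). The radiotracer was given as an IV saphenous bolus targeting 37 MBq/kg. A 57Co transmission scan provided attenuation/scatter correction. A 90 min dynamic acquisition was binned into 16 frames (5×1, 5×5, 6×10 min).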

[17] = Drug uptake in cynomolgus monkey caudate nucleus at 215 MBq, iv measured for 90 mins by PET analysis; type: ADME, organism-based, Macaca fascicularis; conditions: in vivo, 1.5 h; procedure, shortened: as §1
[18] = Drug uptake in cynomolgus monkey skull at 215 MBq, iv measured for 90 mins by PET analysis; type: ADME, organism-based, Macaca fascicularis; conditions: in vivo, 1.5 h; procedure, shortened: as §1
[19] = test system: Putamen; assay: Drug uptake in cynomolgus monkey putamen at 215 MBq, iv measured for 90 mins by PET analysis; type: ADME, organism-based, Macaca fascicularis; conditions: in vivo, 1.5 h; procedure, shortened: as §1

Papp A→B [1]: 21.5 ×10⁻⁶ cm/s
SMILES: Cn1ncc(-c2nn(C)c3ncnc(N4CCC4)c23)c1-c1ccc(C(F)(F)F)cc1

Activity [2]: Active | IC50 [3]: 3.9 µM | IC50 [4]: > 10 µM | IC50 [5]: > 10 µM | IC50 [6]: 12 µM | IC50 [7]: 26 µM | IC50 [8]: > 30 µM | IC50 [9]: > 30 µM | IC50 [10]: > 30 µM | BPR ([11]; brain, 2 h): 1.56 | fraction unbound [12]: 0.17 | fraction unbound [13]: 0.24 | fraction unbound [14]: 0.077 | IC50 [15]: 0.00053 µM | Papp A→B [1]: 21 ×10⁻⁶ cm/s
SMILES: Cc1nc(-c2cnn(C)c2-c2ccc(C(F)(F)F)cc2)c2c(N3CC(F)C3)ncnn12

Kp at 2 h ([11]; Wistar Han, brain and plasma, read-out: BPR): 0.34 | fraction unbound [12]: 0.23 | fraction unbound [13]: 0.29 | fraction unbound [14]: 0.17 | Papp A→B [1]: 42 ×10⁻⁶ cm/s
SMILES: COc1ccc(-c2c(-c3nc(C)n4ncnc(N5CCC5)c34)cnn2C)c(C)c1

Drug uptake [16]: Active | Drug uptake [17]: Active | Drug uptake [18]: Not Active | Drug uptake [19]: Active
SMILES: Cc1nc(-c2cnn(C)c2-c2ccc(C(F)(F)F)cc2)c2c(N3CC([18F])C3)ncnn12
